ChEMBL document CHEMBL5214904, “Design, Synthesis, and Biological Evaluation of Boron-Containing Macrocyclic Polyamines and Their Zinc(II) Complexes for Boron Neutron Capture Therapy” (J Med Chem, 2021)

What was measured:
Calf thymus DNA [1] = assay: Binding affinity to calf thymus DNA assessed as stabilization by measuring change in melting temperature at ratio of 0.2 by UV/vis spectrophotometric; type: nucleic-acid assay; settings: Bos taurus
Calf thymus DNA [2] = assay: Binding affinity to calf thymus DNA assessed as stabilization by measuring change in melting temperature at ratio of 0.1 by UV/vis spectrophotometric; type: nucleic-acid assay; settings: Bos taurus
[3] = Drug uptake in human A549 cells assessed as increase in intracellular boron concentration measured per cell at 30 uM measured after 24 hrs by ICP-MS analysis; type: ADME, cell-based; settings: a549, 24 h
Method in brief: (§1)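 Cells seeded at 5 × 10^5/well and grown overnight at 37 °C, 5% CO2, normoxic. A549 in DMEM/10% FBS; HeLa S3 in MEM/10% FBS. Exposed to 30 μM compound for 24 h. Cells washed with PBS ×3 and digested in 60% HNO3 for 24 h at room temperature, then diluted, centrifuged and filtered. Total boron (10B+11B) measured by ICP-MS and normalized per cell from hemocytometer counts of a parallel well. Mean ± SD of triplicates.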

[4] = Drug uptake in human A549 cells assessed as increase in intracellular boron atoms at 30 uM measured after 24 hrs by ICP-MS analysis; type: ADME, cell-based; settings: a549, 24 h; method in brief: as §1
[5] = Drug uptake in human HeLa S3 cells assessed as increase in intracellular boron concentration measured per cell at 30 uM measured after 24 hrs by ICP-MS analysis; type: ADME, cell-based; settings: hela s3, 24 h; method in brief: as §1
Calf thymus DNA [6] = assay: Binding affinity to calf thymus DNA assessed as stabilization by measuring change in melting temperature at ratio of 1 by UV/vis spectrophotometric; type: nucleic-acid assay; settings: Bos taurus
Calf thymus DNA [7] = assay: Binding affinity to calf thymus DNA assessed as stabilization by measuring change in melting temperature at ratio of 5 by UV/vis spectrophotometric; type: nucleic-acid assay; settings: Bos taurus

Drug uptake [3]	Drug uptake [4]	ΔTm (Calf thymus DNA [6])	ΔTm (Calf thymus DNA [7])	Compound	further results
				NCCCCNCCCN	ΔTm (Calf thymus DNA [1]): 12 °C; ΔTm (Calf thymus DNA [2]): 7 °C
Active	Active			c1cc(CN2CCNCCNCC2)cc(B2OC3(CCCCC3)C3(CCCCC3)O2)c1	
Active		3 °C	8 °C	c1cc(B2OC3(CCCCC3)C3(CCCCC3)O2)ccc1CN1CCNCCNCCNCCNCC1	Drug uptake [5]: > 2.5 fmol
Active		1 °C	6 °C	c1cc(CN2CCNCCNCCNCC2)cc(B2OC3(CCCCC3)C3(CCCCC3)O2)c1	
	Active			c1cc(B2OC3(CCCCC3)C3(CCCCC3)O2)ccc1CN1CCNCCNCC1	
